Activity calls are given as the source filed them. No cut-off for these calls is given here.
Legend:
[1] = Displacement of [3H]flumazenil from Benzodiazepine receptor in bovine cerebral cortex membrane; assay type: cell membranes, Bos taurus
[2] = target: GABA-A receptor; alpha-1/beta-2/gamma-2 (Rattus norvegicus, UniProt P18508+P62813+P63138); experiment: Displacement of [3H]flumazenil from rat GABA-A alpha-1-beta-2-gamma-2 receptor expressed in HEK293 cells; assay type: cell-based
How it was run: (§1)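 HEK293 membranes expressing rat α1β2γ2, α2β2γ2 or α5β3γ2, made in 10 mM potassium phosphate pH 7.4 (48000g, 4 °C) and resuspended with 100 mM KCl. Ki is mean ± SEM of three determinations in triplicate.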

[3] = target: Gamma-aminobutyric acid receptor subunit alpha-2 (Rattus norvegicus, UniProt P18508+P23576+P63138); experiment: Displacement of [3H]flumazenil from rat GABA-A alpha-2-beta-2-gamma-2 receptor expressed in HEK293 cells; assay type: cell-based; how it was run: as §1
[4] = target: GABA A receptor alpha-5/beta-3/gamma-2 (Rattus norvegicus, UniProt P18508+P19969+P63079); experiment: Displacement of [3H]flumazenil from rat GABA-A alpha-5-beta-3-gamma-2 receptor expressed in HEK293 cells; assay type: cell-based; how it was run: as §1
[5] = target: GABA-A receptor; alpha-1/beta-2/gamma-2 (Rattus norvegicus) (UniProt P18508+P62813+P63138); experiment: Agonist activity at rat GABA-A alpha-1-beta-2-gamma-2 receptor expressed in HEK293 cells assessed as increase in 36Cl- influx; assay type: functional, cell-based
How it was run: (§2)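 36Cl- uptake in HEK293 cells stably expressing rat α1β2γ2 or α2β2γ2, grown 3 days on polylysine-coated coverslips. Cells washed in HEPES/NaCl buffer pH 7.4, then dipped at room temperature into 36Cl- (2 µCi/mL) with drug, with or without GABA at EC20. Influx stopped after 8 s in ice-cold buffer with 0.1 mM picrotoxin. Result is % increase of EC20 GABA response, ≥5 independent experiments.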

[6] = target: Gamma-aminobutyric acid receptor subunit alpha-2 (Rattus norvegicus) (UniProt P23576); experiment: Agonist activity at rat GABA-A alpha-2-beta-2-gamma-2 receptor expressed in HEK293 cells assessed as increase in 36Cl- influx; assay type: functional, cell-based; how it was run: as §2
Mus musculus [7] = experiment: Anxiolytic effect in CD1 mouse assessed as increase in time spent in white compartment at 20 mg/kg, ip by light/dark box test; assay type: functional, organism-based; parameters: dose 20 mg/kg
How it was run: (§3)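 Male CD-1 mice (35-40 g), acclimatized 4 weeks to a reversed light cycle. […] Testing started 1 h later, with mouse placed in the lit chamber for a 5 min videotaped session.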

Mus musculus [8] = experiment: Anxiolytic effect in CD1 mouse assessed as increase in number of transfers from lit to the dark area at 20 mg/kg, ip by light/dark box test; assay type: functional, organism-based; parameters: dose 20 mg/kg; how it was run: as §3
Mus musculus [9] = experiment: Toxicity in CD1 mouse assessed as sedative effect at 20 mg/kg, ip by light/dark box test; assay type: organism-based; parameters: dose 20 mg/kg, route intraperitoneal; conditions: in vivo; how it was run: as §3
Bos taurus = organism: Bos taurus; experiment: Displacement of [3H]flumazenil from Benzodiazepine receptor in bovine cerebral cortex membrane at 10 uM; assay type: cell membranes
[10] = target: Gamma-aminobutyric acid receptor subunit alpha-2 (Rattus norvegicus) (UniProt P23576); experiment: Displacement of [3H]flumazenil from rat GABA-A alpha-2-beta-2-gamma-2 receptor expressed in HEK293 cells at 10 uM; assay type: cell-based
How it was run: (§4)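 HEK293 membranes expressing rat α2β2γ2 or α5β3γ2 incubated with [3H]flumazenil 1-2 nM for 1 h at 4 °C, in 10 mM potassium phosphate pH 7.4 with 100 mM KCl. Compound tested at 10 µM.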

[11] = target: GABA A receptor alpha-5/beta-3/gamma-2 (Rattus norvegicus) (UniProt P18508+P19969+P63079); experiment: Displacement of [3H]flumazenil from rat GABA-A alpha-5-beta-3-gamma-2 receptor expressed in HEK293 cells at 10 uM; assay type: cell-based; how it was run: as §4
Mus musculus [12] = experiment: Toxicity in CD1 mouse assessed as sedative effect at 1.25 mg/kg, ip by light/dark box test; assay type: organism-based; parameters: dose 1.25 mg/kg, route intraperitoneal; conditions: in vivo
How it was run: (§5)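 Male CD-1 albino mice (35-40 g), acclimatized 4 weeks to reversed 12 h light cycle, dosed ip in 1% carboxymethylcellulose vehicle; 1 h later placed in centre of lit chamber of light/dark box for 5 min, videotaped. Scored time in white compartment, lit/dark transfers, and rearings plus line crossings (activity) expressed per TW; n = 4-6, mean ± SEM versus vehicle.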

Mus musculus [13] = experiment: Anxiolytic effect in CD1 mouse assessed as increase in time spent in white compartment at 1.25 mg/kg, ip by light/dark box test; assay type: functional, organism-based; parameters: dose 1.25 mg/kg; how it was run: as §5
Mus musculus [14] = experiment: Anxiolytic effect in CD1 mouse assessed as increase in number of transfers from lit to the dark area at 1.25 mg/kg, ip by light/dark box test; assay type: functional, organism-based; parameters: dose 1.25 mg/kg; how it was run: as §5

Chain of GABA-A receptor; alpha-1/beta-2/gamma-2 (P18508 whole entry): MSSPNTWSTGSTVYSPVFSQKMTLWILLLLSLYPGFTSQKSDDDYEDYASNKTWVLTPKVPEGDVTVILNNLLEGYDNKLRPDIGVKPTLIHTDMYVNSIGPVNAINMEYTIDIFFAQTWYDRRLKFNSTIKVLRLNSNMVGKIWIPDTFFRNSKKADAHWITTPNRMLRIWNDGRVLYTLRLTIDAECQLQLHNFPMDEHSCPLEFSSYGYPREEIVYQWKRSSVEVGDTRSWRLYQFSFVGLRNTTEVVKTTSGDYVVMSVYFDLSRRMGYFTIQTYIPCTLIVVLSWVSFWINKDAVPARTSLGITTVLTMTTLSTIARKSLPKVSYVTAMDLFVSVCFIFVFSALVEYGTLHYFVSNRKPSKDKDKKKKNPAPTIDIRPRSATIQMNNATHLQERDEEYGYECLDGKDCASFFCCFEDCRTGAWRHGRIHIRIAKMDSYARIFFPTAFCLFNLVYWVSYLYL
Chain of GABA-A receptor; alpha-1/beta-2/gamma-2 (P62813 whole entry): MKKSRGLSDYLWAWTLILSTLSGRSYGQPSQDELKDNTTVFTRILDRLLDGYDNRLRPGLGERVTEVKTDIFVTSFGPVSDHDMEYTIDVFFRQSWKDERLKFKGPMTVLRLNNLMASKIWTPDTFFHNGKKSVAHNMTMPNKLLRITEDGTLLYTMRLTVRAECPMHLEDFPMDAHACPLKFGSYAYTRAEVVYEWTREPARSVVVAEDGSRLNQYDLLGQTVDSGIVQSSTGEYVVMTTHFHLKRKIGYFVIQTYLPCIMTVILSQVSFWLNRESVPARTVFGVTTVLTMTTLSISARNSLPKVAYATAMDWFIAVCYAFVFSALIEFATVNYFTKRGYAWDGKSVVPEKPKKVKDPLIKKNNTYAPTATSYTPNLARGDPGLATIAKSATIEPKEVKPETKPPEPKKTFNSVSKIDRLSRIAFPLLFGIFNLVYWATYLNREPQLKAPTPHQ
Chain of GABA-A receptor; alpha-1/beta-2/gamma-2 (P63138 whole entry): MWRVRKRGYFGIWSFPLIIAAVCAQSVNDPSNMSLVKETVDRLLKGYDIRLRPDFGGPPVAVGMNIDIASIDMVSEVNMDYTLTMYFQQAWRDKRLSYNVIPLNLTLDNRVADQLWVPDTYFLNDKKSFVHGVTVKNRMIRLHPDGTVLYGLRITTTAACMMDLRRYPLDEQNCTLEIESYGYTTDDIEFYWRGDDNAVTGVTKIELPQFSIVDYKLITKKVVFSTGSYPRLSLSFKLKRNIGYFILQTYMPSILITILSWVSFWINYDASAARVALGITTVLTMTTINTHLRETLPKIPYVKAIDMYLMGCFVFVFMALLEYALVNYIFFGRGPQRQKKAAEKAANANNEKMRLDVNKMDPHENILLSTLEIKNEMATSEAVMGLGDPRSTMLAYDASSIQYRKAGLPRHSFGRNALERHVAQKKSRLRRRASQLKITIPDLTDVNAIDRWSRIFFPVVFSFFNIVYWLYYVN
Chain of GABA A receptor alpha-5/beta-3/gamma-2 (P18508 whole entry): as the sequence (P18508 whole entry) above
Chain of GABA A receptor alpha-5/beta-3/gamma-2 (P19969 whole entry): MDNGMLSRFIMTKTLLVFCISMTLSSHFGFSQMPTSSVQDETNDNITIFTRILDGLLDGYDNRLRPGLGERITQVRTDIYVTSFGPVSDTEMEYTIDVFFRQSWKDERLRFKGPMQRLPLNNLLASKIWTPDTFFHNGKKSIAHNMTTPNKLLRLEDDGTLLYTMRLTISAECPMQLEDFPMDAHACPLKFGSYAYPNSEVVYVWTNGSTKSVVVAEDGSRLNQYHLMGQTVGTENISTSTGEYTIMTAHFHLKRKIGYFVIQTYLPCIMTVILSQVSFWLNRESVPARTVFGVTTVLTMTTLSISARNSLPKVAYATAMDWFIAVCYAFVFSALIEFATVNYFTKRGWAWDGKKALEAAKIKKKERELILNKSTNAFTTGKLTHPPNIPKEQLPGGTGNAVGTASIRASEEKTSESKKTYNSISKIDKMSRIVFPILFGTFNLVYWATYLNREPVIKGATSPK
Chain of GABA A receptor alpha-5/beta-3/gamma-2 (P63079 whole entry): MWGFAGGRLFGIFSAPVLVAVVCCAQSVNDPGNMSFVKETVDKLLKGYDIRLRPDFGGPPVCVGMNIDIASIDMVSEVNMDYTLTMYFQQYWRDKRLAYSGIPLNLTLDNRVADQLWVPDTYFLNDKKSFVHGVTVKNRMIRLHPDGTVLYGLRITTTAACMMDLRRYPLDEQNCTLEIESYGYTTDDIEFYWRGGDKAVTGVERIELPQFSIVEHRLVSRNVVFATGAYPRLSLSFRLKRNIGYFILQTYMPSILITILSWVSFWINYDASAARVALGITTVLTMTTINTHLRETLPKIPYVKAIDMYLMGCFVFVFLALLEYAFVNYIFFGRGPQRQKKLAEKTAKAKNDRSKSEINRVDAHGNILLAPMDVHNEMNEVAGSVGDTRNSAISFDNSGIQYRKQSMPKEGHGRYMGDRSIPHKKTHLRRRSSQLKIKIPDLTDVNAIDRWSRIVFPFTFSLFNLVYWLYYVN
Chain of Gamma-aminobutyric acid receptor subunit alpha-2 (Rattus norvegicus) (P23576 whole entry): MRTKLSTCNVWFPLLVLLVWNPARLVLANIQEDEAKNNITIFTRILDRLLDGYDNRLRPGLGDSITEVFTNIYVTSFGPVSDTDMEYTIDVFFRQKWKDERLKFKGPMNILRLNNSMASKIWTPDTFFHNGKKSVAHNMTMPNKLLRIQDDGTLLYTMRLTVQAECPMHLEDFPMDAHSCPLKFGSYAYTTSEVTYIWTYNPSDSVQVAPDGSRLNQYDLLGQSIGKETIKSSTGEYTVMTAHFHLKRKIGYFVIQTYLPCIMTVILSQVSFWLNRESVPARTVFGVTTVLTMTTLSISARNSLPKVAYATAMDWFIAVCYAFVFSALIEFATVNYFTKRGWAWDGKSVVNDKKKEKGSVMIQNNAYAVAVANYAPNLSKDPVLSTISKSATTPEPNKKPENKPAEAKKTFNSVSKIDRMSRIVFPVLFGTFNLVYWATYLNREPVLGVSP
Chain of Gamma-aminobutyric acid receptor subunit alpha-2 (P23576 whole entry, one chain of several): as the sequence (P23576 whole entry) above

Compound | Ki [1] [nM] | Ki [2] [nM] | Ki [3] [nM] | other results
O=C(NCc1ccc(F)cc1)C(=O)c1c[nH]c2ccccc12 | 52 | 245 | 118 | Ki [4]: 163 nM; Activity [5]: 11%; Activity [6]: 85%; Activity (Mus musculus [7]): Active; Activity (Mus musculus [8]): Active; Activity (Mus musculus [9]): Non-toxic
Cc1ccc2c(c1)CCC2NC(=O)C(=O)c1c[nH]c2ccc([N+](=O)[O-])cc12 (racemic) | – | – | – | inhibition (Bos taurus): 2%
COc1ccc(CNC(=O)C(=O)c2c[nH]c3ccc([N+](=O)[O-])cc23)cc1 | 53 | – | 1650 | –
O=C(NC1CCc2cc(F)ccc21)C(=O)c1c[nH]c2ccccc12 (racemic) | 2160 | 2050 | – | inhibition [10]: 29%; inhibition [11]: 44%
COc1ccc2c(c1)CCC2NC(=O)C(=O)c1c[nH]c2ccccc12 (racemic) | 636 | 246 | 690 | inhibition [11]: 28%
CN1C(=O)CN=C(c2ccccc2)c2cc(Cl)ccc21 [DIAZEPAM] | 10 | – | – | Activity (Mus musculus [12]): Non-toxic; Activity [6]: 81%; Activity (Mus musculus [13]): Active; Activity (Mus musculus [14]): Active
O=C(N[C@@H]1CCc2ccccc21)C(=O)c1c[nH]c2ccc([N+](=O)[O-])cc12 | 28 | – | 85 | Activity [5]: 1%; Activity [6]: 48%; Activity (Mus musculus [7]): inactive; Activity (Mus musculus [8]): inactive
O=C(NCc1ccc(F)cc1)C(=O)c1c[nH]c2ccc([N+](=O)[O-])cc12 | – | – | – | inhibition (Bos taurus): 24%
C[C@@H](NC(=O)C(=O)c1c[nH]c2ccc([N+](=O)[O-])cc12)c1ccccc1 | 17 | – | 121 | Activity [5]: 35%; Activity [6]: 79%; Activity (Mus musculus [7]): Active; Activity (Mus musculus [8]): Active; Activity (Mus musculus [9]): Non-toxic
O=C(NCc1ccccc1)C(=O)c1c[nH]c2ccccc12 | 120 | – | – | –
COc1ccc(CNC(=O)C(=O)c2c[nH]c3ccccc23)cc1 | 163 | 195 | 1950 | inhibition [11]: 30%
O=C(NCc1ccc([N+](=O)[O-])cc1)C(=O)c1c[nH]c2ccc([N+](=O)[O-])cc12 | 620 | 293 | 2980 | Ki [4]: 2220 nM
O=C(N[C@@H]1CCc2ccccc21)C(=O)c1c[nH]c2ccccc12 | 675 | – | 3100 | –
COc1ccc2c(c1)CCC2NC(=O)C(=O)c1c[nH]c2ccc([N+](=O)[O-])cc12 (racemic) | 13 | 28 | 231 | Ki [4]: 252 nM
C[C@@H](NC(=O)C(=O)c1c[nH]c2ccccc12)c1ccccc1 | 1310 | – | 1550 | –
O=C(NCc1ccccc1)C(=O)c1c[nH]c2ccc([N+](=O)[O-])cc12 | 117 | – | – | –
O=C(NC1CCc2cc(F)ccc21)C(=O)c1c[nH]c2ccc([N+](=O)[O-])cc12 (racemic) | 300 | 195 | 810 | Ki [4]: 1420 nM
Cc1ccc2c(c1)CCC2NC(=O)C(=O)c1c[nH]c2ccccc12 (racemic) | – | – | – | inhibition (Bos taurus): 15%
O=C(NC1CCc2cc([N+](=O)[O-])ccc21)C(=O)c1c[nH]c2ccccc12 (racemic) | – | – | – | inhibition (Bos taurus): 47%
O=C(NCc1ccc([N+](=O)[O-])cc1)C(=O)c1c[nH]c2ccccc12 | 21 | – | 210 | –
Cc1ccc(-c2nc3ccc(C)cn3c2CC(=O)N(C)C)cc1 [ZOLPIDEM] | 51 | – | – | –
O=C(NC1CCc2cc([N+](=O)[O-])ccc21)C(=O)c1c[nH]c2ccc([N+](=O)[O-])cc12 (racemic) | 178 | 200 | 513 | Ki [4]: 749 nM
